# Compounds with a hit are over-represented: about 1.7% of the library has one in this group of screens.
# IDE cell activ = boosts human insulin-degrading enzyme activity in HEK cells. P14735. FAbeta-B cleavage, fluorescence polarization; 0% vehicle, 100% cell-free pure enzyme wells. activation, % at 5.96 µM. 340,000 tested, 0.073% active. AID 493087;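 active = activation above the mean of all tested compounds plus 3 SD, set per screening campaign, cut at about 17% in these data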
# CSN deneddyl inh = blocks human CSN-mediated cullin deneddylation; Q92905; Purified CSN, SCF-Nedd8-OG deneddylation, fluorescence polarization; AID 651999; inhibition, % at 12.5 µM; 360,000 tested, 0.38% active;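 active = pattern-corrected inhibition above about 35%, with an unprinted fluorescence ratio check between 0.5 and 1.5, limit read from the data, passing the limit was not always enough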;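 note: 0% = enzyme with substrate and 100% = substrate without enzyme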
# Target sequence (Q92905 whole entry, looked up, one chain of several): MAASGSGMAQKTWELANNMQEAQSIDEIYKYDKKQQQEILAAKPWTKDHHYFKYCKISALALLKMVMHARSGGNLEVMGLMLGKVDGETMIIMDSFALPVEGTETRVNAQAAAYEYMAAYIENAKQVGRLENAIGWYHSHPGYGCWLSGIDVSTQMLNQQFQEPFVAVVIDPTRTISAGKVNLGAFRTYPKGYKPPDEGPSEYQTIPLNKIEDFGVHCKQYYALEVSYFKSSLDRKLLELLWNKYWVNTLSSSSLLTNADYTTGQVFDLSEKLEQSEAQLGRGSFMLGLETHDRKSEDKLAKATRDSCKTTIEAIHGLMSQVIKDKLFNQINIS
#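 Schedule: reaction 90 min, room temperature / Assay system: HEK293T-derived human Csn5 enzyme / Input: Csn5 at 0.24 nM final / Measure: inhibition of Csn5 cleavage, % / Control set: substrate-only high control, full reaction low control / Technique: fluorescence polarization of the substrate / Buffer or medium: Tris/NaCl/DTT buffer, pH 7.5 / Reagent: SCFSkp2-Nedd8OG substrate at 10 nM final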
# Tb MetRS inh = blocks T. brucei methionyl-tRNA synthetase activity. 360,000 tested, 0.4% active. AID 624268. purified T. brucei MetRS, ATP depletion, Kinase-Glo luminescence. inhibition, % at 11.9 µM;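 active = inhibition above a per-plate cutoff of the control wells' mean inhibition plus 3 SD, cut at about 5.5% in these data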;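 note: 0% = DMSO wells median and 100% = median of wells with control inhibitor compound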
#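 assay system = parasite MetRS enzyme | timing = 15 min preincubation, 2 h reaction, all 25 °C | evaluation = percent inhibition relative to median high and low control wells | medium = HEPES buffer containing pyrophosphatase, BSA, spermine, DTT | compound = single dose, 11.9 µM final nominal, 0.9% final DMSO | detection = Kinase-Glo luminescence, ATP depletion format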
# HNF4A DNA FP = change in binding of human HNF4 alpha to DNA | activity change, % at 10 µM | HNF4a-FITC DNA binding, fluorescence polarization, 1 h | 360,000 tested, 0.3% active; in the data active = activity change above about 30%, passing the limit was not always enough
# TPT1 inhibitor = C. albicans TPT1 enzyme inhibition; 300,000 tested, 0.81% active; inhibition, % at 5 µM; recombinant caTPT1, FP RNA substrate dephosphorylation;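 active = inhibition above the mean of all tested compounds plus 3 SD, set per screening campaign, cut at about 24% in these data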;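 note: plate controls were DMSO alone for no effect and ferristatin control at 100 nM for full effect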
# IDE inh = inhibitors of human insulin-degrading enzyme in cells; HEK cells, FAbetaB cleavage, fluorescence polarization; P14735; inhibition, % at 5.59 µM; 320,000 tested, 0.41% active; AID 434962;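 active = percent inhibition above the average of all tested compounds plus 3 SD, set per screening campaign, cut at about 16% in these data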;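 note: IDE supplied by intact live HEK cells; FP after avidin binding of uncleaved biotin substrate so inhibition keeps polarization high; 0% = DMSO wells and 100% = 60 µM reference IDE inhibitor Ii1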
# HNF4A confirm = change in binding of human HNF4 alpha to DNA, retest. shares compounds with HNF4A DNA FP. HNF4A-FITC DNA binding, fluorescence polarization, 1 h. activity change, % at 12.5 µM. 210 tested, 99% active; call rule not given here
# * hit, by the source's call; . = no result shown.
SMILES,IDE cell activ,CSN deneddyl inh,Tb MetRS inh,HNF4A DNA FP,TPT1 inhibitor,IDE inh,HNF4A confirm
COC(=O)Cc1ccc(OC(=O)c2cccc(S(=O)(=O)N3CCN(C)CC3)c2)cc1,2.5,4.5,0.6,0.3,0.6,1.5,.
CCN(CC)c1ccc(C(=O)NNC(=O)CNC(=O)c2ccco2)cc1,0.4,9.5,-0.2,1.7,.,.,.
COc1cccc(/C=C2\SC(=S)N(CCCC(=O)Nc3cc(C)on3)C2=O)c1,3.6,35.7*,-0.3,47.2*,2.9,1.0,66.9*
Cc1cc(NC(=O)c2ccco2)c(=O)n(Cc2cccc(C(F)(F)F)c2)c1,5.9,2.3,0.0,0.2,-2.3,-1.2,.
O=C(c1ccc([N+](=O)[O-])s1)N1CCc2ccccc21,1.6,19.1,0.5,66.7*,1.1,2.6,52.9*
CC(C)C(C(=O)Nc1ccc(S(N)(=O)=O)cc1)N1C(=O)c2ccccc2C1=O (stereo not given),3.1,-8.7,-0.2,-4.0,0.6,4.5,.
O=C(Nc1ccc([N+](=O)[O-])cc1)C(Cc1ccccc1)N1C(=O)c2cccc3cccc(c23)C1=O (stereo not given),-0.2,23.6,-0.3,54.3*,0.1,-1.6,93.7*
C[C@@H](NC(=O)c1[nH]cnc1C(=O)Nc1nccs1)c1ccccc1,3.0,-4.4,-0.1,0.6,.,0.7,.
N=c1n(CC(=O)c2ccc([N+](=O)[O-])cc2)c2ccccc2n1Cc1ccc(Cl)cc1,5.1,12.4,-0.2,39.7*,3.3,4.2,118.8*
N=c1n(CC(=O)c2ccc([N+](=O)[O-])cc2)c2ccccc2n1Cc1ccccc1,-1.5,30.7,0.3,67.6*,9.2,4.0,106.9*
N#Cc1c(-c2ccccc2)nc(SCC(=O)Nc2ccccc2)[nH]c1=O,3.2,-16.9,-0.4,-1.9,-4.9,1.8,.
O=C(NC1CCCC1)c1cccc2c1C(=O)c1ccc(N3CCCCC3)cc1S2(=O)=O,-2.4,22.1,-0.2,52.1*,.,1.4,53.9*
O=C(N/N=C/c1cc2ccccc2nc1Cl)/C(=C/c1cccs1)NC(=O)c1ccccc1,-0.5,18.9,-0.3,46.6*,10.0,14.0,49.7*
CC1CCN(c2ccc3c(c2)S(=O)(=O)c2cccc(C(=O)NC4CCCCC4)c2C3=O)CC1,-7.9,17.4,-0.3,40.2*,.,5.6,39.9*
Cc1nnc2sc(-c3ccc(NC(=O)c4ccc(-c5ccc(Cl)cc5Cl)o4)cc3)nn12,4.6,32.0,-0.7,102.9*,1.0,2.4,45.7*
O=C(Nc1nccs1)c1cc(-c2ccccn2)nc2c(Cl)cccc12,-1.1,26.4,-0.1,72.5*,-1.2,-3.4,45.4*
CC(=O)c1cn(N2CCCCC2)c(=O)[nH]c1=O,4.0,-2.9,-0.9,-0.2,1.9,-1.6,.
CCOC(=O)c1c(NC(=S)Nc2ccccc2)sc2c1CCCCC2,-0.4,1.2,0.7,2.1,0.9,1.1,.
O=C(CSc1nc2ccccc2o1)Nc1nc2c(s1)CCCC2,-6.8,17.2,-0.9,54.7*,.,.,48.1*
Cc1ccc(C(=O)Nc2nc(-c3ccco3)c(-c3ccco3)s2)o1,3.3,41.8,-0.2,-5.5,.,.,.
Cc1cc(C)n2c(NCc3ccccc3)c(-c3cc4ccccc4o3)nc2n1,.,1.6,0.2,61.1*,.,.,64.6*
O=C(Nc1ccc2oc(-c3ccncc3)nc2c1)c1ccc2c(c1)OCO2,-15.1,111.2*,2.5,65.6*,0.7,8.6,168.8*
O=C(Nc1cc(Cl)cc(Cl)c1)N1CCCC1,-2.6,2.7,-0.1,1.0,-1.8,7.0,.
O=C(NNC(=S)NC1CCCCC1)c1sc2ccccc2c1Cl,4.3,-14.1,-1.0,4.1,-6.1,1.4,.
O=C(O)c1cccc(OS(=O)(=O)c2cc(Br)ccc2Br)c1,2.5,0.8,-0.2,-3.6,.,-3.3,.
Cc1ccc(S(=O)(=O)NCc2cccnc2)cc1C(=O)NC1CCCCC1,-2.0,1.2,0.2,1.5,0.3,8.6,.
Oc1ccc(C[C@H]2CNC(=S)N2CC2CCCN2C[C@H](Cc2ccc(O)cc2)N2C[C@H](Cc3ccccc3)N(CC3CCCCC3)C2=S)cc1 (stereo not given in full),1.3,4.5,-0.5,0.0,.,.,.
